Experimental data from ChEMBL document CHEMBL1154849, “Bafilomycins produced in culture by Streptomyces spp. isolated from marine habitats are potent inhibitors of autophagy” (2010).
The source made the active and inactive calls. The rule behind the calls is not given here.

Experiments:
Assay type in all cases: functional, cell-based
MCF7 [1] = test: Inhibition of rapamycin-induced autophagy in human MCF7 cells expressing EGFP-LC3 assessed as decrease in EGFP levels at 100 nM after 4 hrs by Western blotting relative to control
Summary of the method: (§1)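 MCF-7 cells expressing EGFP-LC3 were exposed for 4 h to compounds alone or in combinations. Free EGFP band formation, a readout of EGFP-LC3 degradation, was followed by Western blot with anti-GFP antibody.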

MCF7 [2] = test: Induction of autophagosome accumulation in human MCF7 cells expressing EGFP-LC3 assessed as punctate EGFP-LC3 level at => 10 nM after 4 hrs by automated microscopy relative to control
MCF7 [3] = test: […] in human MCF7 cells expressing EGFP-LC3 assessed as EGFP levels at 100 nM after 4 hrs by Western blotting relative to control; summary of the method: as §1
MCF7 [4] = test: Induction of autophagosome accumulation in human MCF7 cells expressing EGFP-LC3 assessed as punctate EGFP-LC3 level at 0.3 nM after 4 hrs by automated microscopy relative to control
MCF7 [5] = test: Induction of autophagosome accumulation in human MCF7 cells expressing EGFP-LC3 assessed as punctate EGFP-LC3 level at => 1 nM after 4 hrs by automated microscopy relative to control
MCF7 [6] = test: Induction of autophagosome accumulation in human MCF7 cells expressing EGFP-LC3 assessed as punctate EGFP-LC3 level at => 100 nM after 4 hrs by automated microscopy relative to control
MCF7 [7] = test: […] in human MCF7 cells expressing EGFP-LC3 assessed as EGFP levels at 30 nM after 4 hrs by Western blotting relative to control

CO/C1=C\C(C)=C\[C@@H](C)[C@@H](O)[C@@H](C)C/C(C)=C/C=C/[C@H](OC)[C@@H]([C@@H](C)[C@@H](O)[C@H](C)[C@@]2(OC)C[C@@H](OC)[C@H](C)[C@@H](C(C)C)O2)OC1=O
Activity (MCF7 [1]): Active
Activity (MCF7 [2]): Active
Activity (MCF7 [3]): inactive

CO/C1=C\C(C)=C\[C@@H](C)[C@@H](O)[C@@H](C)C/C(C)=C/C=C/[C@H](OC)[C@@H]([C@@H](C)[C@@H](O)[C@H](C)[C@@]2(O)C[C@@H](OC)[C@H](C)[C@@H](C(C)C)O2)OC1=O [BAFILOMYCIN G]
Activity (MCF7 [1]): Active
Activity (MCF7 [3]): inactive
Activity (MCF7 [4]): Active

CO/C1=C\C(C)=C\[C@@H](C)[C@@H](O)[C@@H](C)C/C(C)=C/C=C/[C@H](OC)[C@@H]([C@@H](C)[C@@H](O)[C@H](C)[C@@]2(O)C[C@@H](O)[C@H](C)[C@@H](C(C)C)O2)OC1=O
Activity (MCF7 [1]): Active
Activity (MCF7 [3]): inactive
Activity (MCF7 [5]): Active

CO/C1=C\C(C)=C\[C@@H](C)[C@@H](O)[C@@H](C)C/C(C)=C/C=C/[C@H](OC)[C@@H]([C@@H](C)/C=C(\C)C2=C[C@@H](OC)[C@H](C)[C@@H](C(C)C)O2)OC1=O
Activity (MCF7 [1]): inactive
Activity (MCF7 [3]): Active
Activity (MCF7 [6]): Active

CO/C1=C\C(C)=C\[C@@H](C)[C@@H](O)[C@@H](C)C/C(C)=C/C=C/[C@H](OC)[C@@H]([C@@H](C)[C@@H](O)[C@H](C)[C@@]2(O)C[C@@H](OC(=O)C[C@@H]3SC[C@@H](C(=O)O)NC3=O)[C@H](C)[C@@H](C(C)C)O2)OC1=O
Activity (MCF7 [1]): Active
Activity (MCF7 [2]): Active
Activity (MCF7 [3]): inactive

CO[C@H]1C[C@@H]2CC[C@@H](C)[C@@](O)(O2)C(=O)C(=O)N2CCCC[C@H]2C(=O)O[C@H]([C@H](C)C[C@@H]2CC[C@@H](O)[C@H](OC)C2)CC(=O)[C@H](C)/C=C(\C)[C@@H](O)[C@@H](OC)C(=O)[C@H](C)C[C@H](C)/C=C/C=C/C=C/1C
Activity (MCF7 [7]): Active

CO/C1=C\C(C)=C\[C@@H](C)[C@@H](O)[C@@H](C)C/C(C)=C/C=C/[C@H](OC)[C@@H]([C@@H](C)[C@@H](O)[C@H](C)[C@@]2(O)C[C@@H](OC(=O)/C=C/C(=O)NC3=C(O)CCC3=O)[C@H](C)[C@@H](C(C)C)O2)OC1=O
Activity (MCF7 [1]): Active
Activity (MCF7 [3]): inactive
Activity (MCF7 [5]): Active

CO[C@H]1/C=C/C=C(\C)C[C@H](C)[C@H](O)[C@H](C)/C=C(C)/C=C(\C)C(=O)O[C@@H]1[C@@H](C)[C@@H](O)[C@H](C)C(=O)/C=C/[C@H](C)[C@H](O)C(C)C
Activity (MCF7 [1]): Active
Activity (MCF7 [2]): Active
Activity (MCF7 [3]): inactive

CO[C@H]1/C=C/C=C(\C)C[C@H](C)[C@H](O)[C@H](C)/C=C(C)/C=C(\C)C(=O)O[C@@H]1[C@@H](C)[C@@H](O)[C@H](C)[C@@]1(OC)C[C@@H](OC)[C@H](C)[C@@H](C(C)C)O1
Activity (MCF7 [1]): Active
Activity (MCF7 [3]): inactive
Activity (MCF7 [5]): Active
